Source: ChEMBL document CHEMBL1150316, “Arylethynyltriazole acyclonucleosides inhibit hepatitis C virus replication” (Bioorg Med Chem Lett, 2008)
≈ marks a conversion by molar mass, not a printed value.

Assays:
Hepatitis C virus [1] = assay: Antiviral activity against Hepatitis C virus infected human Huh-5-2 cells assessed as inhibition of luciferase activity after 4 days by RNA replicon assay; assay type: functional, organism-based, Hepacivirus hominis; conditions: Huh-5-2, 96 h
Procedure, shortened: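 Huh-5-2 subgenomic HCV replicon cells seeded 5000/well in complete DMEM with 250 µg/mL G418, 24 h at 37 °C (5% CO2). Threefold serial compound dilutions then added in DMEM without G418, 4 days at 37 °C. Replication read as luciferase activity (Steady-Glo). EC50 = concentration giving 50% inhibition of luciferase signal.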

[2] = Cytotoxicity against human Huh-5-2 cells; assay type: cell-based
Procedure, shortened: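 Exponentially growing Huh-5-2 cells treated with compound. CC50 taken as the concentration that inhibits cell proliferation by 50%.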

PaCa = assay: Cytotoxicity against human MIA PaCa cells upto 200 uM by MTT assay; assay type: functional, cell-based
Procedure, shortened: (§1)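 MiaPaCa, Capan-2 and PC-3 cells tested by MTT assay at concentrations up to 200 µM.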

Capan-2 = assay: Cytotoxicity against human Capan2 cells upto 200 uM by MTT assay; assay type: functional, cell-based; procedure, shortened: as §1
PC-3 = assay: Cytotoxicity against human PC3 cells upto 200 uM by MTT assay; assay type: functional, cell-based; procedure, shortened: as §1
Hepatitis C virus [3] = assay: Antiviral activity against Hepatitis C virus infected human Huh-9-13 cells assessed as reduction of HCV RNA level after 4 days by RT-PCR; assay type: functional, organism-based, Hepacivirus hominis; conditions: 96 h
Procedure, shortened: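 Huh-9-13 replicon cells seeded 5000/well in complete DMEM with 1,000 µg/mL G418, 24 h at 37 °C. Threefold serial compound dilutions added in DMEM without G418, 4 days at 37 °C. Monolayers PBS-washed, lysed in RLT buffer, replicon RNA measured by quantitative real-time PCR. EC50 = 50% reduction in HCV RNA versus untreated control.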

Huh-5-2 = assay: Cytotoxicity against human Huh-5-2 cells at 50 ug/ml; assay type: cell-based

| Structure (SMILES) | EC50 (Hepatitis C virus [1]) [µg/mL] | CC50 [2] [µg/mL] | Activity (PaCa) | Activity (Capan-2) | Activity (PC-3) | EC50 (Hepatitis C virus [3]) [µg/mL] | Activity (Huh-5-2) [%] |
| --- | --- | --- | --- | --- | --- | --- | --- |
| NC(=O)c1nc(C#Cc2ccc(C(F)(F)F)cc2)n(COCCO)n1 | 5 (≈ 14.1 µM) | 20 (≈ 56.5 µM) |  |  |  |  |  |
| NC(=O)c1nc(C#Cc2ccc(F)cc2)n(COCCO)n1 | 22 (≈ 72.3 µM) | > 50 | Not toxic | Not toxic | Not toxic |  |  |
| NC(=O)c1nc(C#Cc2cccc(F)c2)n(COCCO)n1 | 10 (≈ 32.9 µM) | 29 (≈ 95.3 µM) |  |  |  |  |  |
| NC(=O)c1nc(C#Cc2ccccc2)n(COCCO)n1 | 18 (≈ 62.9 µM) | > 50 | Not toxic | Not toxic | Not toxic | > 50 |  |
| NC(=O)c1nc(C#CC2(O)CCCC2)n(COCCO)n1 | > 50 | > 50 |  |  |  |  |  |
| NC(=O)c1ncn([C@@H]2O[C@H](CO)[C@@H](O)[C@H]2O)n1 [RIBAVIRIN] | 7 (≈ 28.7 µM) | 21 (≈ 86 µM) |  |  |  |  |  |
| Cc1ccc(C#Cc2nc(C(N)=O)nn2COCCO)cc1 | 16 (≈ 53.3 µM) | > 50 |  |  |  |  | < 80 |
| NC(=O)c1nc(C#CC2(O)CCCCC2)n(COCCO)n1 | > 50 | > 50 |  |  |  |  |  |
| CCCCCc1ccc(C#Cc2nc(C(N)=O)nn2COCCO)cc1 | 22 (≈ 61.7 µM) | 25 (≈ 70.1 µM) |  |  |  |  |  |
| NC(=O)c1nc(C#CC2=CCCCC2)n(COCCO)n1 | > 50 | > 50 |  |  |  |  |  |
| COc1ccc(C#Cc2nc(C(N)=O)nn2COCCO)cc1 | > 50 | > 50 |  |  |  |  |  |
| NC(=O)c1nc(C#Cc2ccccc2F)n(COCCO)n1 | 20 (≈ 65.7 µM) | > 50 |  |  |  |  | < 80 |
| NC(=O)c1nc(C#CCCCCl)n(COCCO)n1 | > 50 | > 50 |  |  |  |  |  |
